Source: ChEMBL document CHEMBL4393735, “Molecular modelling, synthesis, and biological evaluations of a 3,5-disubstituted isoxazole fatty acid analogue as a PPARα-selective agonist” (Bioorg Med Chem, 2019)
Calls of active or inactive are those of the source.

Assays:
[1] = molecular target: T1, Peroxisome proliferator-activated receptor alpha (Homo sapiens) (UniProt Q07869); test: Agonist activity at PPARalpha in human Huh7 cells assessed as PPARA mRNA expression at 50 uM measured after 18 hrs by qRT-PCR analysis; assay type: cell-based
T1 sequence (whole entry): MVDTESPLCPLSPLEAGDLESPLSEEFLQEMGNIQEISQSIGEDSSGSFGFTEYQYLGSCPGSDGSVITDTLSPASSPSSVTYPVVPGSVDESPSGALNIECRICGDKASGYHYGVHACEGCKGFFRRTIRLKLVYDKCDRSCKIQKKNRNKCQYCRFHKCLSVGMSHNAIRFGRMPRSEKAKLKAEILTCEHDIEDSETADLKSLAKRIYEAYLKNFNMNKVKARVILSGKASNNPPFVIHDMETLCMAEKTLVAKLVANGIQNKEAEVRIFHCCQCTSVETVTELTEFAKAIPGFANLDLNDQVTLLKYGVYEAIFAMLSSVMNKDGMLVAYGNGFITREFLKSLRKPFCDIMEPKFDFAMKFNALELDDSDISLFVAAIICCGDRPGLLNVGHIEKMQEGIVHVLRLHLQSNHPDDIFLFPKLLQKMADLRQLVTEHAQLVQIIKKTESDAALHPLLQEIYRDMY
Method in brief: (§1)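 Treatment for 18 h at 50 μM (or 1 μM for the 1 μM agents), DMSO vehicle. Harvested for qPCR. mRNA normalized to TBP by the comparative threshold method, expressed relative to DMSO control. Two biological replicates run in duplicate, mean ± SEM. Primary hepatocytes came from male C57BL/6N mice aged 7–8 weeks, isolated by portal-vein perfusion and digestion, seeded on collagen I and used on day 2. HuH-7 cells were kept in DMEM with 10% FBS and ITS.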

[2] = molecular target: T1, Peroxisome proliferator-activated receptor alpha (Homo sapiens); test: Agonist activity at PPARalpha in human Huh7 cells assessed as SCD1 mRNA expression at 50 uM measured after 18 hrs by qRT-PCR analysis; assay type: cell-based; method in brief: as §1
[3] = molecular target: T1, Peroxisome proliferator-activated receptor alpha (Homo sapiens); test: Agonist activity at PPARalpha in human Huh7 cells assessed as SREBF1 mRNA expression at 50 uM measured after 18 hrs by qRT-PCR analysis; assay type: cell-based; method in brief: as §1
[4] = molecular target: T2, Peroxisome proliferator-activated receptor alpha (Mus musculus) (UniProt P23204); test: Agonist activity at PPARalpha in C57BL/6N mouse primary hepatocytes assessed as PPARA mRNA expression at 50 uM measured after 18 hrs by qRT-PCR analysis; assay type: cell-based; method in brief: as §1
T2 sequence (whole entry): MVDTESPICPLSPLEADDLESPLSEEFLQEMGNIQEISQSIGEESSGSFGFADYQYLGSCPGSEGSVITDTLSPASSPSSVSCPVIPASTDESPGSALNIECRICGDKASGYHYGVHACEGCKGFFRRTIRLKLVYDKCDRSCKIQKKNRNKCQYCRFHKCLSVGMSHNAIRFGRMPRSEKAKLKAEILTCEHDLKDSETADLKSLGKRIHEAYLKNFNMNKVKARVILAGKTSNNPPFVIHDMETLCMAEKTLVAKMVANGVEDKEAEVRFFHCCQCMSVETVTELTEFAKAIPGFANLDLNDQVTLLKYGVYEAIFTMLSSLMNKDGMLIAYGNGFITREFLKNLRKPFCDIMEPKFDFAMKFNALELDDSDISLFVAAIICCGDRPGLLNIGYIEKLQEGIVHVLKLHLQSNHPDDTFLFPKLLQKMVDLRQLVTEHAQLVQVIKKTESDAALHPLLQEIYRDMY

[5] = molecular target: T2, Peroxisome proliferator-activated receptor alpha (Mus musculus); test: Agonist activity at PPARalpha in C57BL/6N mouse primary hepatocytes assessed as SCD1 mRNA expression at 50 uM measured after 18 hrs by qRT-PCR analysis; assay type: cell-based; method in brief: as §1
[6] = molecular target: T2, Peroxisome proliferator-activated receptor alpha (Mus musculus); test: Agonist activity at PPARalpha in C57BL/6N mouse primary hepatocytes assessed as SREBF1 mRNA expression at 50 uM measured after 18 hrs by qRT-PCR analysis; assay type: cell-based; method in brief: as §1
SGBS [7] = test: Upregulation of PPARgamma gene expression in human preadipocyte derived from Simpson-Golabi-Behmel syndrome (SGBS) patient at 25 uM measured for 12 days by qRT-PCR analysis; assay type: functional, cell-based
Method in brief: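 SGBS cells grown 4 days in biotin/D-pantothenate medium, then differentiated without FBS (apo-transferrin, insulin, T3, hydrocortisol, IBMX, dexamethasone) with 25 μM compound or 0.1 % DMSO added from day 0. After 4 days, switched to maintenance medium without IBMX/dexamethasone, renewed day 8. qPCR on days 0, 4, 8, 12, normalized to TBP (comparative threshold) and to day 0. Minimum three biological replicates in duplicate, mean ± SEM.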

SGBS [8] = test: Upregulation of CEBPA gene expression in human preadipocyte derived from Simpson-Golabi-Behmel syndrome (SGBS) patient at 25 uM measured for 12 days by qRT-PCR analysis; assay type: functional, cell-based
Method in brief: (§2)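 SGBS cells were differentiated with serum-free induction medium containing 25 μM test agent, 2 μM rosiglitazone or 0.1% DMSO from day 0. IBMX and dexamethasone were removed on day 4 and medium was renewed on day 8. RNA was taken on days 0, 4, 8 and 12 for qPCR, normalized to TBP and to day 0. At least three biological replicates in duplicate, two-way ANOVA with Bonferroni.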

SGBS [9] = test: Upregulation of ACSL1 gene expression in human preadipocyte derived from Simpson-Golabi-Behmel syndrome (SGBS) patient at 25 uM measured for 12 days by qRT-PCR analysis; assay type: functional, cell-based; method in brief: as §2
SGBS [10] = test: Upregulation of CD36 gene expression in human preadipocyte derived from Simpson-Golabi-Behmel syndrome (SGBS) patient at 25 uM measured for 12 days by qRT-PCR analysis; assay type: functional, cell-based; method in brief: as §2
SGBS [11] = test: Upregulation of FABP4 gene expression in human preadipocyte derived from Simpson-Golabi-Behmel syndrome (SGBS) patient at 25 uM measured for 12 days by qRT-PCR analysis; assay type: functional, cell-based; method in brief: as §2
SGBS [12] = test: Upregulation of PLIN1 gene expression in human preadipocyte derived from Simpson-Golabi-Behmel syndrome (SGBS) patient at 25 uM measured for 12 days by qRT-PCR analysis; assay type: functional, cell-based; method in brief: as §2
SGBS [13] = test: Upregulation of ADIPOQ gene expression in human preadipocyte derived from Simpson-Golabi-Behmel syndrome (SGBS) patient at 25 uM measured for 12 days by qRT-PCR analysis; assay type: functional, cell-based; method in brief: as §2
SGBS [14] = test: Upregulation of ANGPTL4 gene expression in human preadipocyte derived from Simpson-Golabi-Behmel syndrome (SGBS) patient at 25 uM measured for 12 days by qRT-PCR analysis; assay type: functional, cell-based; method in brief: as §2
SGBS [15] = test: Induction of adipocyte differentiation in human preadipocyte derived from Simpson-Golabi-Behmel syndrome (SGBS) patient assessed as lipid accumulation at 25 uM measured for 12 days by Oil red O staining based microscopic analysis; assay type: functional, cell-based
Method in brief: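 Differentiation of SGBS preadipocytes was started in serum-free medium with transferrin, insulin, T3, hydrocortisol, IBMX and dexamethasone, plus 25 μM test agent, 2 μM rosiglitazone or 0.1% DMSO. On day 4 medium was switched to lack IBMX and dexamethasone, and it was renewed on day 8. Cells were fixed with 4% PFA and stained with 0.3% Oil Red O on days 0, 4, 8 and 12, then photographed.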

[16] = molecular target: T2, Peroxisome proliferator-activated receptor alpha (Mus musculus); test: Agonist activity at PPARalpha in C57BL/6N mouse primary hepatocytes assessed as activation of Cpt1a mRNA expression at 50 uM measured after 18 hrs by qRT-PCR analysis; assay type: cell-based; method in brief: as §1
[17] = molecular target: T1, Peroxisome proliferator-activated receptor alpha (Homo sapiens); test: Agonist activity at PPARalpha in human Huh7 cells assessed as activation of CPT1A mRNA expression at 50 uM measured after 18 hrs by qRT-PCR analysis; assay type: cell-based; method in brief: as §1
[18] = molecular target: T2, Peroxisome proliferator-activated receptor alpha (Mus musculus); test: Agonist activity at PPARalpha in C57BL/6N mouse primary hepatocytes assessed as activation of Scd1 mRNA expression at 1 uM measured after 18 hrs by qRT-PCR analysis; assay type: cell-based; method in brief: as §1
[19] = molecular target: T2, Peroxisome proliferator-activated receptor alpha (Mus musculus); test: Agonist activity at PPARalpha in C57BL/6N mouse primary hepatocytes assessed as activation of Cpt1a mRNA expression at 1 uM measured after 18 hrs by qRT-PCR analysis; assay type: cell-based; method in brief: as §1
[20] = molecular target: T1, Peroxisome proliferator-activated receptor alpha (Homo sapiens); test: Agonist activity at PPARalpha in human Huh7 cells assessed as SREBF1 mRNA expression at 1 uM measured after 18 hrs by qRT-PCR analysis; assay type: cell-based; method in brief: as §1
[21] = molecular target: T1, Peroxisome proliferator-activated receptor alpha (Homo sapiens); test: Agonist activity at PPARalpha in human Huh7 cells assessed as SCD1 mRNA expression at 1 uM measured after 18 hrs by qRT-PCR analysis; assay type: cell-based; method in brief: as §1
[22] = molecular target: T1, Peroxisome proliferator-activated receptor alpha (Homo sapiens); test: Agonist activity at PPARalpha in human Huh7 cells assessed as PPARA mRNA expression at 1 uM measured after 18 hrs by qRT-PCR analysis; assay type: cell-based; method in brief: as §1
[23] = molecular target: T1, Peroxisome proliferator-activated receptor alpha (Homo sapiens); test: Agonist activity at PPARalpha in human Huh7 cells assessed as activation of CPT1A mRNA expression at 1 uM measured after 18 hrs by qRT-PCR analysis; assay type: cell-based; method in brief: as §1
[24] = molecular target: T2, Peroxisome proliferator-activated receptor alpha (Mus musculus); test: Agonist activity at PPARalpha in C57BL/6N mouse primary hepatocytes assessed as activation of Srebf1 mRNA expression at 1 uM measured after 18 hrs by qRT-PCR analysis; assay type: cell-based; method in brief: as §1

Activity [1]	Activity [2]	Activity [3]	Activity [5]	Activity [6]	Compound	Activity (SGBS [7])	Activity (SGBS [8])	Activity (SGBS [9])	Activity (SGBS [10])	Activity (SGBS [11])	Activity (SGBS [12])	Activity (SGBS [13])	Activity (SGBS [14])	Activity (SGBS [15])	also measured
inactive	inactive	inactive	inactive	inactive	CCCCCCCC(=O)/C=C/CCCCCC(=O)O	Active	Active	Active	Active	Active	Active	Active	Active	Active	Activity [4]: Active
inactive	inactive	inactive	Active	Active	Cc1cccc(Nc2cc(Cl)nc(SCC(=O)O)n2)c1C	Active	Active	Active	Active	Active	Active	Active	Active	Active	Activity [16]: Active; Activity [17]: Active
					CC(C)(Sc1ccc(CCN(CCCCC2CCCCC2)C(=O)NC2CCCCC2)cc1)C(=O)O										Activity [18]: Active; Activity [19]: Active; Activity [20]: inactive; Activity [21]: inactive; Activity [22]: inactive; Activity [23]: Active; Activity [24]: Active
